# According to ChEMBL document CHEMBL1144905, “More lipophilic dialkyldiamine-based diazeniumdiolates: synthesis, characterization, and application in preparing thromboresistant nitric oxide release polymeric coatings” (J Med Chem, 2003):
# Experiments:
# [1] = Partition coefficient (logP); type: physicochemical; settings: octanol/water
# Outline: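 Octanol/water partition coefficient calculated with ChemDraw, not measured.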
# [2] = Apparent half life period in PBS buffer; type: ADME
# Outline: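 Half-life by chemiluminescence at 37 °C. Diazeniumdiolate in 10 mM NaOH (or, if water-insoluble, in THF or NaOH/MeOH), 25–100 µL, injected into 3 mL deoxygenated 100 mM phosphate buffer pH 7.4 with 137 mM NaCl and 2.7 mM KCl. NO released, removed by nitrogen purge, read every 0.25 s to baseline. Half-life = time to release half of total possible NO.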
logP [1],half-life [2],Compound
6.26,,CCCCCCNCCCCCCN(CCCCCC)/[N+]([O-])=N/O
0.97,1.12 min,CNCCCCCCN(C)/[N+]([O-])=N/O
5.21,4.65 min,CCCCCNCCCCCCN(CCCCC)/[N+]([O-])=N/O
4.15,4.95 min,CCCCNCCCCCCN(CCCC)/[N+]([O-])=N/O
3.09,5.32 min,CCCNCCCCCCN(CCC)/[N+]([O-])=N/O
2.03,5.78 min,CCNCCCCCCN(CC)/[N+]([O-])=N/O
